Measured values: ChEMBL document CHEMBL4270638, “Sulfonyl-containing phenyl-pyrrolyl pentane analogues: Novel non-secosteroidal vitamin D receptor modulators with favorable physicochemical properties, pharmacokinetic properties and anti-tumor activity” (Eur J Med Chem, 2018)
≈ marks a conversion by molar mass, not a printed value. Calls of active or inactive are those of the source. The rule behind the calls is not given here.

Key:
[1] = tested on: Mus musculus; experiment: Toxicity in Balb/c nude mouse xenografted with human MCF7 cells assessed as effect on body weight at 10 mg/kg, ip administered three times a week for three weeks starting from day 7 after tumor cell inoculation; format: organism-based; settings: in vivo
Outline: (§1)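 […] BALB/c-nu mice, 10 weeks old. 1×10^7 MCF-7 cells injected into the left fourth mammary fat pad; dosing began at about 50 mm3 tumour volume (day 7), n = 5 per group. Dosed ip at 10 mg/kg in ethanol/EL/saline 1:1:18, three times weekly for three weeks. Tumour volume by calipers = length × width² × 0.5; tumour weight and body weight recorded.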

[2] = Mean residence time in Sprague-Dawley rat at 5 mg/kg, iv by HPLC method; format: ADME, organism-based; settings: in vivo
Outline: (§2)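 Male Sprague-Dawley rats, 180–220 g, n = 3 per group. Dosed iv at 5 mg/kg or ip at 20 mg/kg in ethanol/EL/saline (1:1:18). Plasma sampled at 0, 0.083, 0.167, 0.25, 0.5, 1, 2, 4, 8, 12 and 24 h and centrifuged 12000 rpm for 10 min. Plasma drug measured by HPLC; parameters by PK modelling; mean ± SD.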

[3] = tested on: MCF7; experiment: Antitumor activity against human MCF7 cells xenografted in Balb/c nude mouse assessed as increase in p21 expression at 10 mg/kg, ip administered three times a week for three weeks starting from day 7 after tumor cell inoculation by immunohistochemical analysis; format: functional, organism-based
[4] = tested on: MCF7; experiment: Induction of apoptosis in human MCF7 cells expressing scrambled siRNA assessed as live cells at 1 uM after 24 hrs by Annexin-V-FITC/propidium iodide staining based flow cytometry (reference value: 97.93%); format: functional
[5] = tested on: MCF7; experiment: Cell cycle arrest in human MCF7 cells expressing VDR siRNA assessed as accumulation at S phase at 1 uM after 24 hrs by propidium iodide staining based flow cytometry (reference value: 32%); format: functional
[6] = tested on: Mus musculus; experiment: Hypercalcemic effect in Balb/c nude mouse xenografted with human MCF7 cells assessed as effect on serum calcium level at 10 mg/kg, ip administered three times a week for three weeks starting from day 7 after tumor cell inoculation measured on day 17 during compound dosing (reference value: 0.6 umol/ml); format: ADME, organism-based; settings: in vivo
[7] = Half life in Sprague-Dawley rat at 5 mg/kg, iv by HPLC method; format: ADME, organism-based; settings: in vivo; outline: as §2
[8] = tested on: MCF7; experiment: Induction of apoptosis in human MCF7 cells expressing scrambled siRNA assessed as necrotic cells at 1 uM after 24 hrs by Annexin-V-FITC/propidium iodide staining based flow cytometry (reference value: 0.16%); format: functional
[9] = molecular target: T1, Vitamin D3 receptor (Homo sapiens, UniProt P11473); experiment: Displacement of fluormone VDR red from human full-length VDR after 4 hrs by fluorescence polarization assay
T1 sequence (P11473 whole entry): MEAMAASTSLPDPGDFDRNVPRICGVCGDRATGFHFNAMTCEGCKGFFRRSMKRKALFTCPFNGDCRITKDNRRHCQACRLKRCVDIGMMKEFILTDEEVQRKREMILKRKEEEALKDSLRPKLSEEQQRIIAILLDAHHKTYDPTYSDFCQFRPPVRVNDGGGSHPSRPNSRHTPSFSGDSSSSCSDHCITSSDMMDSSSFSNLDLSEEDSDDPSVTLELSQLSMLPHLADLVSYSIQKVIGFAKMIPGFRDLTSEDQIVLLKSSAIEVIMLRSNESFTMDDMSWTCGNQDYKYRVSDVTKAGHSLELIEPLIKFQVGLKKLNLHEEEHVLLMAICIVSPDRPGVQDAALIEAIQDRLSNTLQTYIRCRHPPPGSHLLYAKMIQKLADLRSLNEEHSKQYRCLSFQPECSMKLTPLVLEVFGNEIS

[10] = Mean residence time in Sprague-Dawley rat at 20 mg/kg, ip by HPLC method; format: ADME, organism-based; settings: in vivo; outline: as §2
[11] = tested on: MCF7; experiment: Cell cycle arrest in human MCF7 cells expressing scrambled siRNA assessed as accumulation at G0/G1 phase at 1 uM after 24 hrs by propidium iodide staining based flow cytometry (reference value: 49.28%); format: functional
[12] = tested on: MCF7; experiment: Induction of apoptosis in human MCF7 cells assessed as upregulation of p27 expression at 1 uM after 24 hrs by Western blot analysis; format: functional, cell-based
Outline: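 MCF-7 cells treated at 1 µM for 24 h. Lysates resolved by 10% SDS-PAGE and transferred to PVDF. Probed with rabbit anti-p21, anti-p27 and anti-Bax antibodies, with mouse anti-β-actin as loading control. HRP-conjugated secondary antibodies; bands detected on an infrared scanner.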

[13] = tested on: MCF7; experiment: Induction of apoptosis in human MCF7 cells expressing VDR siRNA assessed as late apoptotic cells at 1 uM after 24 hrs by Annexin-V-FITC/propidium iodide staining based flow cytometry (reference value: 1.01%); format: functional
[14] = tested on: MCF7; experiment: Antiproliferative activity against human MCF7 cells expressing VDR siRNA assessed as reduction in BrdU incorporation after 16 hrs by ELISA; format: functional, cell-based; settings: MCF7, 16 h
[15] = tested on: MCF7; experiment: Antitumor activity against human MCF7 cells xenografted in Balb/c nude mouse assessed as reduction in tumor growth at 10 mg/kg, ip administered three times a week for three weeks starting from day 7 after tumor cell inoculation; format: functional, organism-based; outline: as §1
[16] = tested on: MCF7; experiment: Induction of apoptosis in human MCF7 cells expressing VDR siRNA assessed as early apoptotic cells at 1 uM after 24 hrs by Annexin-V-FITC/propidium iodide staining based flow cytometry (reference value: 0.49%); format: functional
[17] = Half life in rat liver microsomes in presence of NADPH by HPLC method; format: ADME, microsome
Outline: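 Compounds incubated with rat liver microsomes plus NADPH. Remaining compound quantified by HPLC at 0, 5, 10, 20, 30, 45, 60 and 90 min, and half-life calculated.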

[18] = Clearance in Sprague-Dawley rat at 5 mg/kg, iv by HPLC method; format: ADME, organism-based; settings: in vivo; outline: as §2
[19] = tested on: BXPC-3; experiment: Antiproliferative activity against human BxPC3 cells after 24 hrs by MTT assay; format: functional, cell-based; settings: BXPC-3, 24 h
[20] = tested on: MCF7; experiment: Antiproliferative activity against human MCF7 cells after 24 hrs by MTT assay; format: functional, cell-based; settings: MCF7, 24 h
[21] = tested on: MCF7; experiment: Cell cycle arrest in human MCF7 cells expressing VDR siRNA assessed as accumulation at G0/G1 phase at 1 uM after 24 hrs by propidium iodide staining based flow cytometry (reference value: 49.17%); format: functional
[22] = tested on: MCF7; experiment: Cell cycle arrest in human MCF7 cells expressing scrambled siRNA assessed as accumulation at G2/M phase at 1 uM after 24 hrs by propidium iodide staining based flow cytometry (reference value: 19.6%); format: functional
[23] = Bioavailability in Sprague-Dawley rat at 20 mg/kg, ip by HPLC method; format: ADME, organism-based; settings: in vivo; outline: as §2
[24] = tested on: MCF7; experiment: Induction of apoptosis in human MCF7 cells expressing VDR siRNA assessed as necrotic cells at 1 uM after 24 hrs by Annexin-V-FITC/propidium iodide staining based flow cytometry (reference value: 0.15%); format: functional
[25] = Solubility of the compound in water at pH 7.4 by HPLC method; format: physicochemical
Outline: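 Aqueous solubility measured at pH 7.4, with samples quantified by HPLC.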

[26] = Half life in Sprague-Dawley rat at 20 mg/kg, ip by HPLC method; format: ADME, organism-based; settings: in vivo; outline: as §2
[27] = tested on: MCF7; experiment: Induction of apoptosis in human MCF7 cells expressing VDR siRNA assessed as live cells at 1 uM after 24 hrs by Annexin-V-FITC/propidium iodide staining based flow cytometry (reference value: 98.35%); format: functional

Row | SMILES | Activity [1] | MRT [2] [h] | Activity [3] | Activity [4] [%] | Activity [5] [%] | Activity [6] | half-life [7] [h] | Activity [8] [%] | IC50 [9] [µM] | MRT [10] [h] | Activity [11] [%] | Activity [12] | Activity [13] [%] | IC50 [14] [µM] | Activity [15] | Activity [16] [%] | half-life [17] [h] | clearance [18] [mL/min] | IC50 [19] [µM] | IC50 [20] [µM] | further results
1 | CCN(CC)CCNC(=O)c1ccc(C(CC)(CC)c2ccc(OCSC)c(C)c2)n1CC | Non-Toxic | 8.08 | Active | 94.7 | 32.42 | Non-Toxic | 4.72 | 0.34 | 0.0891 | 15.7 | 55.26 | Active | 1.67 | > 50 | Active | 0.47 | 0.954 | 7 | 5.13 | 5.16 | Activity [21]: 50.3%; Activity [22]: 15.96%; bioavailability [23]: 43.2%; Activity [24]: 0.51%; solubility [25]: 74.6 µg/mL (≈ 157 µM); half-life [26]: 10.8 h; Activity [27]: 97.35%
2 | CCN(CC)CCNC(=O)c1cc(C(CC)(CC)c2ccc(OCS(=O)(=O)c3ccccc3)c(C)c2)cn1CC | Non-Toxic | 9.72 | Active | 94.96 | 26.36 | Non-Toxic | 6.6 | 0.46 | 0.125 | 11.9 | 55.96 | Active | 1.57 | > 50 | Active | 0.7 | 0.987 | 11.2 | 4.69 | 2.03 | Activity [21]: 50.69%; Activity [22]: 13.22%; bioavailability [23]: 40.3%; Activity [24]: 0.25%; solubility [25]: 85.3 µg/mL (≈ 150 µM); half-life [26]: 7.65 h; Activity [27]: 97.48%
